# From article PMC8535816 (Science Advances, 2021)
# Positions of bridges follow the written chain, without caps; N, C: chain ends. No end group written: not given here. *: point of attachment. Biotin = O=C1N[C@H]2[C@H](CS[C@H]2CCCCC(=O)*)N1; Ahx = NCCCCCC(=O)O
# Assays:
# [1] = molecular target: human GPR37 overexpressed on HEK293-based cells (human) (UniProt O15354); assay: saturation binding of biotinylated ligand to transfected cells
# human GPR37L1 [2] = assay: Saturation binding of biotinylated OCN, GPR37L1-transfected cells; settings: 2 hours at 37°C
# Outline: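 HEK293T cells were transfected with GPR37L1 and replated on poly-L-lysine at 36 h. After 24 h they received serial dilutions of biotinylated OCN in 0.5% BSA/Ca2+/Mg2+ PBS for 2 h at 37°C. Cells were then washed, fixed in 4% PFA, permeabilised with 0.3% Triton, given extra-avidin peroxidase for 30 min and TMB, and read at 450 nm. Nonspecific binding used 100 μM unlabelled OCN; specific binding was total minus nonspecific; Kd came from saturation curves.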
# OLs from GPR37^−/− mice = assay: MBP expression in primary OLs from GPR37^−/− mice; type: cell-based, mouse; settings: OPC from GPR37^−/− mice induced with T3; n = 3 independent experiments
# Outline: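 Primary OPCs were isolated from P7–P8 GPR37−/− mouse pups. They were differentiated into mature OLs with T3 and CNTF, then treated with the test compound. OPC purity and OL induction were checked with specific markers.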
# primary rat OLs [3] = assay: Myelin PLP1 and MBP expression in primary rat OLs/OPCs in differentiation medium; type: cell-based; settings: n = 3 independent experiments
# primary rat OLs [4] = assay: Myrf expression in primary rat OLs; type: cell-based; settings: n = 3 independent experiments
# Outline: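 OPCs came from forebrains of P1–P2 Sprague-Dawley rats. Mixed glia were grown up to 12 days on poly-L-lysine, and microglia were removed by shaking at 200 rpm. OPCs were transduced with lentiviral shRNA against GPR37, then differentiated with CNTF and T3 for 48 h. The resulting OLs were treated with the test compound in differentiation medium for 48 h before analysis.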
# human GPR37L1 [5] = assay: PRESTO-Tango β-arrestin recruitment, GPR37L1-transfected HTLA cells; type: cell-based; settings: cells expressing GPR37L1 (HTLA)
# Outline: (§1)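 HTLA cells (HEK293 carrying a tTA-luciferase reporter and β-arrestin2–TEV), kept under puromycin 2 μg/ml plus hygromycin B 100 μg/ml, expressing GPR37-Tango or GPR37L1-Tango. Seeded on poly-L-lysine; the next day given graded OCN concentrations in assay buffer for 24 h. Luciferase reagent (20-fold diluted) added for 15–20 min at 20–25°C; luminescence read as RLU. Concentration-response curves fitted.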
# [6] = ref [15]–[18]; cited from earlier work
# human GPR37 [7] = molecular target: T1, human GPR37 (Homo sapiens, UniProt O15354); assay: ERK phosphorylation; type: cell-based; settings: OCN 20 nM; GPR37-transfected HEK293 cells; immunoblot
# T1 sequence (O15354 27-613): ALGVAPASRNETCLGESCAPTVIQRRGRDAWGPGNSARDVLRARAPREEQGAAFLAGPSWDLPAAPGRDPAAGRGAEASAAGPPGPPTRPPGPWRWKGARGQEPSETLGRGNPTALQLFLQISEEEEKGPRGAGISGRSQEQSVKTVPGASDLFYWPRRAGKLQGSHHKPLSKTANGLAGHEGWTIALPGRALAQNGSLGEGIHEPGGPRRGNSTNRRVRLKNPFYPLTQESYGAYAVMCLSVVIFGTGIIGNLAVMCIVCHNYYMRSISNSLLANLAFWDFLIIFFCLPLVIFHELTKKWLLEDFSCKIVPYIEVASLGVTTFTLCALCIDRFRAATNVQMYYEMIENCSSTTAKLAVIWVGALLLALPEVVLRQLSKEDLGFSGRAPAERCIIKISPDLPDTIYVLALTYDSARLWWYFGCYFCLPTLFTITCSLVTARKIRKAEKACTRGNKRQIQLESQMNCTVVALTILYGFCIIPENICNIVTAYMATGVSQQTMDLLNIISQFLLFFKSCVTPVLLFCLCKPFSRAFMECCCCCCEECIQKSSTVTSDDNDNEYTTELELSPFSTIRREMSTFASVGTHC
# Outline: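 Human GPR37 introduced into HEK293 cells by calcium-phosphate transfection, then exposed to OCN 20 nM. Lysates made in RIPA buffer with protease inhibitors and assayed by BCA. 30–50 μg protein run on SDS-PAGE and blotted to PVDF or nitrocellulose. Blocked in 5% milk for 1 h, primary antibody overnight at 4°C, HRP secondary for 1 h at room temperature.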
# [8] = system: OLs derived from primary rat OPCs; assay: OL cell viability; type: cell-based; settings: OCN 0 to 50 nM, up to 72 hours; MTT; n = 3 independent experiments
# Outline: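 Rat OPCs were plated on poly-L-lysine at 1 × 10^4 per well in 96-well plates, in the presence of CNTF and T3. Cells were exposed to the test compound at 0 to 50 nM, or for up to 72 h. Viability was read with a commercial MTT kit.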
# WT mice = assay: ICV delivery of OCN into WT mice: myelin PLP1 and MBP; type: in vivo, mouse; settings: ICV 100 ng/day for 10 days, n ≥ 6
# Outline: (§2)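 Synthesized mouse OCN at 100 ng/day, or PBS, was infused ICV for 10 days before analysis. Tissue protein was extracted in RIPA buffer with protease inhibitors and quantified by BCA. Then 30 to 50 μg was run on SDS-PAGE and blotted. Blots were blocked in 5% milk for 1 h, incubated with primary antibody overnight at 4°C, then with HRP-secondary for 1 h at room temperature.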
# human GPR37 [9] = molecular target: T1, human GPR37; assay: cAMP production, GPR37-transfected HEK293 cells; type: cell-based; settings: forskolin and/or OCN 30 min, cAMP-Glo Max
# Outline: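 HEK293 cells were transfected with human GPR37 for 48 h, then seeded on poly-L-lysine-coated plates. They were exposed to forskolin and/or graded OCN for 30 min. cAMP was measured by luminescent cAMP-Glo Max assay. At least four experiments, each in triplicate.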
# primary rat OPCs = assay: OPC proliferation; type: cell-based; settings: OCN 20 nM; EdU incorporation; n = 3 independent experiments
# Outline: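 Primary rat OPCs (P1–P2 Sprague-Dawley forebrain) were plated on poly-L-lysine at 1 × 10^4/well in 96-well plates. They were treated with the test compound at 20 nM before assessment. Proliferation was read by EdU incorporation with a commercial kit.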
# primary rat OLs [10] = assay: ERK phosphorylation; type: cell-based
# human GPR37 [11] = molecular target: T1, human GPR37; assay: PRESTO-Tango β-arrestin recruitment, GPR37-transfected HTLA cells; type: cell-based
# Outline: as §1
# primary rat OLs [12] = assay: cAMP production in primary rat OLs; type: cell-based
# Outline: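 Rat OPCs were transduced with lentiviral shRNA against GPR37 and kept with CNTF and T3 for 48 h. They were then plated at 1 × 10^4/well on poly-L-lysine. Cells received forskolin plus the test compound at the indicated concentrations for 30 min. Intracellular cAMP was measured by cAMP-Glo Max luminescence to give concentration-response curves. Runs were repeated at least four times, each in triplicate.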
# neurons = neurons (DRN, MRN, VTA, CA3); ref [16], [22], [51]; cited from earlier work
# GPR37^−/− mice = assay: ICV delivery of OCN into GPR37^−/− mice: myelin PLP1 and MBP; type: in vivo, mouse; settings: ICV 100 ng/day for 10 days, n ≥ 6
# Outline: as §2
# OCN^−/− mice [13] = assay: Hot plate test; type: in vivo; settings: mouse OCN 50 ng/g i.p. for 10 days, hot plate 53°C, n ≥ 6
# Outline: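 Mice aged 8 weeks were placed on a hot plate held at 53°C. Latency was scored as the time to lick or flick a hind paw, or to jump. The plate temperature was calibrated to give a withdrawal response within 10 to 15 s in control mice. OCN−/− mice received synthesized mouse OCN at 50 ng/g body weight i.p. for 10 days before testing.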
# OCN^−/− mice [14] = assay: ICV delivery of OCN into OCN^−/− mice: OPC/OL numbers and myelin proteins; type: in vivo, mouse; settings: ICV 100 ng/day for 10 days
# Outline: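 OCN−/− mice received synthesized mouse OCN at 100 ng/day, or PBS, by ICV infusion for 10 days. For proliferation, BrdU at 100 μg/g was given i.p. 2 days before sacrifice, and sections were co-stained for BrdU/PDGFRα. For differentiation, BrdU at 200 μg/g was pulsed for four consecutive days from the start of treatment, with BrdU/CC1 co-staining at the end. Positive cells were counted per 0.25 mm2 in CC.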
# [15] = OCN level in CC and SC after ICV delivery into OCN^−/− mice; type: in vivo, mouse; settings: ICV infusion 100 ng/day for 10 days, n = 5
# human GPR37 [16] = molecular target: T1, human GPR37; assay: Intracellular calcium; type: cell-based; settings: then OCN, GPR37-transfected HEK293-GCaMP6s cells
# Outline: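 HEK293 cells stably expressing GCaMP6s (made by lentiviral infection of HEK293T) were transfected with human GPR37 for 48 h. Medium was swapped for HBSS with Ca2+/Mg2+ and cells held at 37°C for 30 min. Pretreatment was anti-GPR37 antibody or pertussis toxin, then OCN 20 nM. GCaMP6s fluorescence was imaged at 1 s intervals.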
substance,measurement,setting,value
"biotinylated osteocalcin (OCN), species not stated (peptide)",Kd,[1],14.1 nM
{Biotin-Ahx}-YLGASVPSPDPLEPTREQCELNPACDELSDQYGLKTAYKRIYGITI (disulfide 19-25; N-terminus assumed) [biotinylated OCN],binding to GPR37L1,human GPR37L1 [2],bound to GPR37 rather than GPR37L1
"osteocalcin (YLGASVPSPDPLEPTREQCELNPACDELSDQYGLKTAYKRIYGITI; biotin (Biotin Protein Labeling Kit, Roche; sites not stated)) [OCN]","myelin MBP response to OCN, GPR37 absent",OLs from GPR37^−/− mice,unresponsive
same,OCN's suppression of the MBP level with GPR37L1 silenced,"primary rat OLs [3]; primary rat OLs, GPR37L1 shRNA",unable to inhibit OCN’s suppression of the MBP level
same,expression of myelin PLP1 and MBP,"primary rat OLs [3]; primary rat OPCs in differentiation medium, immunoblot, immunostaining",dose-dependent reduction
same,down-regulation of Myrf by OCN with GPR37 knockdown,"primary rat OLs [4]; GPR37 shRNA, OCN 20 nM",abolished
same,expression of Myrf,primary rat OLs [4],dose-dependently inhibited
same,luciferase responses (β-arrestin recruitment),human GPR37L1 [5],failed to exert luciferase responses
same,ability of crossing the blood-brain barrier,[6],crossing the blood-brain barrier (BBB)
same,ERK phosphorylation,human GPR37 [7],stimulated ERK phosphorylation
same,OL cell viability,[8],no effects
same,expression of myelin PLP1 and MBP in CC,WT mice,significant down-regulation
same,cAMP production,human GPR37 [9],significantly inhibited cAMP production
same,OPC proliferation,primary rat OPCs,no effects
same,ERK phosphorylation,primary rat OLs [10]; myelinating primary rat OLs,boost of ERK phosphorylation
same,luciferase activity (β-arrestin recruitment),human GPR37 [11],dose-dependent increase
same,OCN-induced inhibition of intracellular cAMP production with GPR37 silenced,primary rat OLs [12]; GPR37 shRNA,substantially prevented
same,intracellular cAMP level,primary rat OLs [12]; forskolin and OCN 30 min,reduction of the intracellular cAMP level
same,synthesis of monoamine neurotransmitters,neurons,promote the synthesis of monoamine neurotransmitters
same,synthesis of γ-aminobutyric acid (GABA),neurons,reduce the synthesis of γ-aminobutyric acid (GABA)
same,expression of myelin PLP1 and MBP in CC,GPR37^−/− mice,absent
same,deficit of thermal sensitivity (paw lick latency),OCN^−/− mice [13],partially rescued
YLGASVPSPDPLEPTREQCELNPACDELSDQYGLKTAYKRIYGITI [mouse OCN],BrdU^+/CC1^+ differentiation OLs,OCN^−/− mice [14]; CC of OCN^−/− mice,decreased
same,CC1^+ cells,OCN^−/− mice [14]; CC of OCN^−/− mice,decreased
same,numbers of BrdU^+/PDGFRα^+ proliferative OPCs,OCN^−/− mice [14]; CC of OCN^−/− mice,rarely affected
same,numbers of total PDGFRα^+ OPCs,OCN^−/− mice [14]; OCN^−/− mice,rarely affected
same,expression of myelin PLP1 and MBP,"OCN^−/− mice [14]; white matter regions (CC, SC) of OCN^−/− mice, n = 6",decreased
same,OCN level in CC and SC,[15],significant increase
"pertussis toxin [PTX, reference compound]",effect of pretreatment on OCN-caused boost of ERK phosphorylation,"primary rat OLs [10]; PTX pretreatment, primary rat OLs",blocked
same,effect of pretreatment on OCN-triggered increase of iCa^2+,human GPR37 [16],abolished
same,effect of pretreatment on OCN-caused reduction of the intracellular cAMP level,primary rat OLs [12]; PTX pretreatment,blocked
